Activity calls are given as the source filed them. No cut-off for these calls is given here.
Experiments:
Nucleic Acid [1] = test: Binding affinity to wild type HIV1 TAR RNA at pH 6.8 by ethidium bromide displacement assay; assay type: nucleic-acid assay, Human immunodeficiency virus 1
Method in brief: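 TAR RNA (200 nM/strand) and EtBr (5 μM) in 100 mM KCl, 10 mM SC, 0.5 mM EDTA, pH 6.8, titrated with ligand aliquots (at most 4% v/v). Fluorescence excited at 545 nm and read at 610 nm. IC50 is the ligand concentration that displaces 50% of EtBr, taken from a sigmoidal fit of fraction displaced versus log ligand concentration.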

Nucleic Acid [2] = test: Binding affinity to HIV1 TAR RNA tetraloop mutant at pH 6.8 by ethidium bromide displacement assay; assay type: nucleic-acid assay, Human immunodeficiency virus 1
Method in brief: (§1)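 Synthetic 2′-ACE-protected TAR RNA, deprotected, heated 98 °C 5 min, then ice-cooled 15 min. TAR RNA at 200 nM/strand with ethidium bromide 5 μM in 100 mM KCl, 10 mM SC, 0.5 mM EDTA, pH 6.8. Ligand added stepwise, ≤4% v/v. Excitation 545 nm, emission 580–660 nm, intensity at 610 nm normalized. IC50 from sigmoidal fit of fraction EtBr displaced vs log ligand; association constants from Scatchard analysis.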

Nucleic Acid [3] = test: Binding affinity to HIV1 TAR RNA bulgeless tetraloop mutant at pH 6.8 by ethidium bromide displacement assay; assay type: nucleic-acid assay, Human immunodeficiency virus 1; method in brief: as §1
Nucleic Acid [4] = test: Binding affinity to HIV1 TAR RNA U3 bulge mutant at pH 6.8 by ethidium bromide displacement assay; assay type: nucleic-acid assay, Human immunodeficiency virus 1; method in brief: as §1
Nucleic Acid [5] = test: Binding affinity to wild type HIV1 TAR RNA assessed as association constant at pH 6.8 by ethidium bromide displacement assay based Scatchard analysis method; assay type: nucleic-acid assay; conditions: Human immunodeficiency virus 1
Method in brief: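 Ethidium bromide displacement: 5 μM EtBr with TAR RNA at 200 nM/strand (under 20% of EtBr bound) in 100 mM KCl, 10 mM SC, 0.5 mM EDTA, pH 6.8. Ligand added in concentrated aliquots, at most 4% v/v. Excitation 545 nm, emission 580–660 nm, intensity at 610 nm. Association constant obtained by Scatchard analysis of the titration data.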

Nucleic Acid [6] = test: Binding affinity to HIV1 TAR RNA bulgeless mutant assessed as association constant at pH 6.8 by ethidium bromide displacement assay based Scatchard analysis method; assay type: nucleic-acid assay; conditions: Human immunodeficiency virus 1; method in brief: as §1
Nucleic Acid [7] = test: Binding affinity to HIV1 TAR RNA tetraloop mutant assessed as association constant at pH 6.8 by ethidium bromide displacement assay based Scatchard analysis method; assay type: nucleic-acid assay; conditions: Human immunodeficiency virus 1; method in brief: as §1
Nucleic Acid [8] = test: Binding affinity to HIV1 TAR RNA bulgeless tetraloop mutant assessed as association constant at pH 6.8 by ethidium bromide displacement assay based Scatchard analysis method; assay type: nucleic-acid assay; conditions: Human immunodeficiency virus 1; method in brief: as §1
Nucleic Acid [9] = test: Binding affinity to HIV1 TAR RNA U3 bulge mutant at assessed as association constant at pH 6.8 by ethidium bromide displacement assay based Scatchard analysis method; assay type: nucleic-acid assay; conditions: Human immunodeficiency virus 1; method in brief: as §1
Nucleic Acid [10] = test: Binding affinity to HIV1 TAR RNA bulgeless mutant at pH 6.8 by ethidium bromide displacement assay; assay type: nucleic-acid assay, Human immunodeficiency virus 1; method in brief: as §1
[11] = tested on: Human immunodeficiency virus 1; test: Induction of thermal stability changes in wild type HIV1 TAR RNA assessed as change in melting temperature using 1 molar equivalents of compound pre-incubated for 4 hrs at pH 6.8 at 4 degC before test by UV thermal denaturation assay
[12] = tested on: Human immunodeficiency virus 1; test: Induction of thermal stability changes in HIV1 TAR RNA U3 bulge mutant assessed as change in melting temperature using 1 molar equivalents of compound pre-incubated for 4 hrs at pH 6.8 at 4 degC before test by UV thermal denaturation assay
Method in brief: (§2)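 TAR RNA mutants at 1 μM/strand mixed with 1 or 2 molar equivalents of ligand in 100 mM KCl, 10 mM SC, 0.5 mM EDTA, pH 6.8, then held 4 h at 4 °C. Absorbance at 260 nm in 1 cm cuvettes, 15–100 °C, heating 0.3 °C/min. Tm taken from first-derivative plots and compared with the no-ligand sample.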

[13] = tested on: Human immunodeficiency virus 1; test: Induction of thermal stability changes in HIV1 TAR RNA tetraloop mutant assessed as change in melting temperature using 1 molar equivalents of compound pre-incubated for 4 hrs at pH 6.8 at 4 degC before test by UV thermal denaturation assay; method in brief: as §2
[14] = tested on: Human immunodeficiency virus 1; test: Induction of thermal stability changes in HIV1 TAR RNA bulgeless mutant assessed as change in melting temperature using 1 molar equivalents of compound pre-incubated for 4 hrs at pH 6.8 at 4 degC before test by UV thermal denaturation assay; method in brief: as §2
[15] = tested on: Human immunodeficiency virus 1; test: Induction of thermal stability changes in HIV1 TAR RNA bulgeless tetraloop mutant assessed as change in melting temperature using 1 molar equivalents of compound pre-incubated for 4 hrs at pH 6.8 at 4 degC before test by UV thermal denaturation assay; method in brief: as §2
[16] = tested on: Human immunodeficiency virus 1; test: Induction of thermal stability changes in wild type HIV1 TAR RNA assessed as change in melting temperature using 2 molar equivalents of compound pre-incubated for 4 hrs at pH 6.8 at 4 degC before test by UV thermal denaturation assay
[17] = tested on: Human immunodeficiency virus 1; test: Induction of thermal stability changes in HIV1 TAR RNA U3 bulge mutant assessed as change in melting temperature using 2 molar equivalents of compound pre-incubated for 4 hrs at pH 6.8 at 4 degC before test by UV thermal denaturation assay; method in brief: as §2
[18] = tested on: Human immunodeficiency virus 1; test: Induction of thermal stability changes in HIV1 TAR RNA tetraloop mutant assessed as change in melting temperature using 2 molar equivalents of compound pre-incubated for 4 hrs at pH 6.8 at 4 degC before test by UV thermal denaturation assay; method in brief: as §2
Nucleic Acid [19] = test: Induction of conformational changes in wild type HIV1 TAR RNA assessed as changes in 210 to 220 nm region using 1 molar equivalents of compound at pH 6.8 by CD spectroscopy; assay type: nucleic-acid assay; conditions: Human immunodeficiency virus 1
Nucleic Acid [20] = test: Induction of conformational changes in wild type HIV1 TAR RNA assessed as increase in intensity in 265 nm region using 1 molar equivalents of compound at pH 6.8 by CD spectroscopy; assay type: nucleic-acid assay; conditions: Human immunodeficiency virus 1

Structure (SMILES)	IC50 (Nucleic Acid [1]) [µM]	IC50 (Nucleic Acid [2]) [µM]	IC50 (Nucleic Acid [3]) [µM]	IC50 (Nucleic Acid [4]) [µM]	K (Nucleic Acid [5])	K (Nucleic Acid [6])	K (Nucleic Acid [7])	K (Nucleic Acid [8]) [×10⁷ /M]	K (Nucleic Acid [9]) [×10⁶ /M]	IC50 (Nucleic Acid [10]) [µM]	ΔTm [11] [°C]	ΔTm [12] [°C]	ΔTm [13] [°C]	ΔTm [14] [°C]	ΔTm [15] [°C]	ΔTm [16] [°C]	ΔTm [17] [°C]	ΔTm [18] [°C]	Activity (Nucleic Acid [19])	Activity (Nucleic Acid [20])
NC[C@@H]1O[C@H](O[C@H]2[C@@H](O)[C@H](O[C@@H]3[C@@H](O)[C@H](N)C[C@H](N)[C@H]3O[C@H]3O[C@H](CN)[C@@H](O)[C@H](O)[C@H]3N)O[C@@H]2Cn2cc(COCCCCCCCCCCCCOCc3cn(C[C@H]4O[C@@H](O[C@@H]5[C@@H](O)[C@H](N)C[C@H](N)[C@H]5O[C@H]5O[C@H](CN)[C@@H](O)[C@H](O)[C@H]5N)[C@H](O)[C@@H]4O[C@H]4O[C@@H](CN)[C@@H](O)[C@H](O)[C@H]4N)nn3)nn2)[C@H](N)[C@@H](O)[C@@H]1O	0.144	0.3	0.158	0.326	2.5 ×10⁷ /M	4.4 ×10⁷ /M	2 ×10⁶ /M	2.7	1.5	–	–	–	–	–	–	–	–	–	–	–
C/C(CCc1cn(C[C@H]2O[C@@H](O[C@@H]3[C@@H](O)[C@H](N)C[C@H](N)[C@H]3O[C@H]3O[C@H](CN)[C@@H](O)[C@H](O)[C@H]3N)[C@H](O)[C@@H]2O[C@H]2O[C@@H](CN)[C@@H](O)[C@H](O)[C@H]2N)nn1)=C(/C)CCc1cn(C[C@H]2O[C@@H](O[C@@H]3[C@@H](O)[C@H](N)C[C@H](N)[C@H]3O[C@H]3O[C@H](CN)[C@@H](O)[C@H](O)[C@H]3N)[C@H](O)[C@@H]2O[C@H]2O[C@@H](CN)[C@@H](O)[C@H](O)[C@H]2N)nn1	0.146	0.21	0.162	0.338	1.1 ×10⁷ /M	3.6 ×10⁷ /M	3.5 ×10⁶ /M	2.8	2.6	0.142	–	–	–	–	–	–	–	–	–	–
NC[C@@H]1O[C@H](O[C@H]2[C@@H](O)[C@H](O[C@@H]3[C@@H](O)[C@H](N)C[C@H](N)[C@H]3O[C@H]3O[C@H](CN)[C@@H](O)[C@H](O)[C@H]3N)O[C@@H]2Cn2cc(CCCCCCc3cn(C[C@H]4O[C@@H](O[C@@H]5[C@@H](O)[C@H](N)C[C@H](N)[C@H]5O[C@H]5O[C@H](CN)[C@@H](O)[C@H](O)[C@H]5N)[C@H](O)[C@@H]4O[C@H]4O[C@@H](CN)[C@@H](O)[C@H](O)[C@H]4N)nn3)nn2)[C@H](N)[C@@H](O)[C@@H]1O	0.126	0.214	0.15	0.256	6.6 ×10⁷ /M	6.3 ×10⁷ /M	5 ×10⁶ /M	5.9	3.8	0.146	–	–	–	–	–	–	–	–	–	–
NC[C@@H]1O[C@H](O[C@H]2[C@@H](O)[C@H](O[C@@H]3[C@@H](O)[C@H](N)C[C@H](N)[C@H]3O[C@H]3O[C@H](CN)[C@@H](O)[C@H](O)[C@H]3N)O[C@@H]2Cn2cc(CCCCc3cn(C[C@H]4O[C@@H](O[C@@H]5[C@@H](O)[C@H](N)C[C@H](N)[C@H]5O[C@H]5O[C@H](CN)[C@@H](O)[C@H](O)[C@H]5N)[C@H](O)[C@@H]4O[C@H]4O[C@@H](CN)[C@@H](O)[C@H](O)[C@H]4N)nn3)nn2)[C@H](N)[C@@H](O)[C@@H]1O	0.144	0.278	0.216	0.278	2.6 ×10⁷ /M	2.2 ×10⁷ /M	–	1.2	2.1	0.16	–	–	–	–	–	–	–	–	–	–
NC[C@@H]1O[C@H](O[C@H]2[C@@H](O)[C@H](O[C@@H]3[C@@H](O)[C@H](N)C[C@H](N)[C@H]3O[C@H]3O[C@H](CN)[C@@H](O)[C@H](O)[C@H]3N)O[C@@H]2Cn2cc(COCCCCCCCCOCc3cn(C[C@H]4O[C@@H](O[C@@H]5[C@@H](O)[C@H](N)C[C@H](N)[C@H]5O[C@H]5O[C@H](CN)[C@@H](O)[C@H](O)[C@H]5N)[C@H](O)[C@@H]4O[C@H]4O[C@@H](CN)[C@@H](O)[C@H](O)[C@H]4N)nn3)nn2)[C@H](N)[C@@H](O)[C@@H]1O	0.156	0.188	0.106	0.234	7.6 ×10⁶ /M	6.8 ×10⁷ /M	1.4 ×10⁷ /M	7.2	4.8	0.108	–	–	–	–	–	–	–	–	–	–
NC[C@@H]1O[C@H](O[C@H]2[C@@H](O)[C@H](O[C@@H]3[C@@H](O)[C@H](N)C[C@H](N)[C@H]3O[C@H]3O[C@H](CN)[C@@H](O)[C@H](O)[C@H]3N)O[C@@H]2Cn2cc(CCCc3cn(C[C@H]4O[C@@H](O[C@@H]5[C@@H](O)[C@H](N)C[C@H](N)[C@H]5O[C@H]5O[C@H](CN)[C@@H](O)[C@H](O)[C@H]5N)[C@H](O)[C@@H]4O[C@H]4O[C@@H](CN)[C@@H](O)[C@H](O)[C@H]4N)nn3)nn2)[C@H](N)[C@@H](O)[C@@H]1O	0.118	0.19	0.146	0.224	7.1 ×10⁷ /M	8.9 ×10⁷ /M	1.4 ×10⁷ /M	7.5	6.9	0.134	–	–	–	–	–	–	–	–	–	–
NC[C@@H]1O[C@H](O[C@H]2[C@@H](O)[C@H](O[C@@H]3[C@@H](O)[C@H](N)C[C@H](N)[C@H]3O[C@H]3O[C@H](CN)[C@@H](O)[C@H](O)[C@H]3N)O[C@@H]2CO)[C@H](N)[C@@H](O)[C@@H]1O [FRAMYCETIN]	0.378	0.684	0.192	–	–	3 ×10⁷ /M	–	1.6	–	0.15	0.2	0	1	1	0	0.5	1	1	–	–
NC[C@@H]1O[C@H](O[C@H]2[C@@H](O)[C@H](O[C@@H]3[C@@H](O)[C@H](N)C[C@H](N)[C@H]3O[C@H]3O[C@H](CN)[C@@H](O)[C@H](O)[C@H]3N)O[C@@H]2Cn2cc(-c3ccc(-c4cn(C[C@H]5O[C@@H](O[C@@H]6[C@@H](O)[C@H](N)C[C@H](N)[C@H]6O[C@H]6O[C@H](CN)[C@@H](O)[C@H](O)[C@H]6N)[C@H](O)[C@@H]5O[C@H]5O[C@@H](CN)[C@@H](O)[C@H](O)[C@H]5N)nn4)cc3)nn2)[C@H](N)[C@@H](O)[C@@H]1O	0.15	–	–	–	1.5 ×10⁸ /M	–	–	–	–	–	–	–	–	–	–	–	–	–	–	–
NC[C@@H]1O[C@H](O[C@H]2[C@@H](O)[C@H](O[C@@H]3[C@@H](O)[C@H](N)C[C@H](N)[C@H]3O[C@H]3O[C@H](CN)[C@@H](O)[C@H](O)[C@H]3N)O[C@@H]2Cn2cc(-c3cccc(-c4cn(C[C@H]5O[C@@H](O[C@@H]6[C@@H](O)[C@H](N)C[C@H](N)[C@H]6O[C@H]6O[C@H](CN)[C@@H](O)[C@H](O)[C@H]6N)[C@H](O)[C@@H]5O[C@H]5O[C@@H](CN)[C@@H](O)[C@H](O)[C@H]5N)nn4)c3)nn2)[C@H](N)[C@@H](O)[C@@H]1O	0.11	0.18	0.142	0.244	1.4 ×10⁸ /M	1 ×10⁸ /M	1.3 ×10⁷ /M	6.9	–	0.13	–	–	–	–	–	–	–	–	Active	Active

Reference: ChEMBL document CHEMBL3588850, “Multivalent Amino Sugars to Recognize Different TAR RNA Conformations” (Medchemcomm, 2014)
